Source: publication PMC2773129 (JACC. Cardiovascular imaging, 2009)
Bridges are numbered along the chain shown (N, C = ends). Roman numbers before positions name the chains, in order. Where no end group is shown, it is not given here. The star is where a group is joined. X1 = O=C(CON=Cc1ccc(F)cc1)*

Assays:
[1] = Biodistribution by gamma counting of harvested organs; assay type: in vivo; conditions: mouse, iv, 150 uCi, total radioactivity
Summary of the method: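 Test compound (¹⁸F-labelled peptide, 150 μCi) injected into the tail vein of 6 wild-type mice under isoflurane anaesthesia. Mice were killed at 4 h and perfused with saline. Organs and feces were harvested and counted in a gamma counter. Counts were corrected for decay and residual injection-site activity and expressed as %ID per gram tissue, mean±SEM.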

[2] = tested on: atherosclerotic plaques, VCAM-1; assay: Ex vivo uptake of 18F-4V in excised aortas; set-up: species or system mouse
[3] = tested on: VCAM-1 expression in atherosclerotic plaques; assay: In vivo PET-CT imaging of aortic root; set-up: species or system mouse; conditions: apoE-/- mice, PET-CT initiated 1 hour after injection, mean±SEM
[4] = tested on: infarcted myocardium, VCAM-1; assay: 18F-4V uptake after myocardial infarction; assay type: in vivo, mouse; conditions: mice 5 days after MI, without antibody blocking
[5] = tested on: rejected cardiac allograft, VCAM-1; assay: 18F-4V uptake in heterotopic allograft heart transplant rejection; assay type: in vivo, mouse; conditions: day 7 after heart transplantation

tissue uptake at 4 h ([1]; aorta): 1.3 ± 0.4 %ID/g
tissue uptake at 4 h ([1]; bone): 1.3 ± 0.4 %ID/g
tissue uptake at 4 h ([1]; esophagus): 1.5 ± 0.5 %ID/g
tissue uptake at 4 h ([1]; fat): 1.7 ± 0.1 %ID/g
dose excreted at 4 h ([1]; feces): 0.2 ± 0.1%
tissue uptake at 4 h ([1]; heart): 0.6 ± 0.2 %ID/g
tissue uptake at 4 h ([1]; kidney): 13.2 ± 2.8 %ID/g
tissue uptake at 4 h ([1]; large intestine): 1.4 ± 0.5 %ID/g
tissue uptake at 4 h ([1]; liver): 3.7 ± 1.1 %ID/g
tissue uptake at 4 h ([1]; lung): 2.2 ± 0.8 %ID/g
tissue uptake at 4 h ([1]; lymph node): 3.7 ± 0.3 %ID/g
tissue uptake at 4 h ([1]; skeletal muscle): 0.7 ± 0.3 %ID/g
tissue uptake at 4 h ([1]; skin): 1.7 ± 0.6 %ID/g
tissue uptake at 4 h ([1]; small intestine): 1.9 ± 0.4 %ID/g
tissue uptake at 4 h ([1]; spleen): 2.1 ± 0.6 %ID/g
tissue uptake at 4 h ([1]; stomach): 1.7 ± 1.1 %ID/g
tissue uptake at 4 h ([1]; thymus): 0.9 ± 0.3 %ID/g
tissue uptake at 4 h ([1]; whole blood): 1.5 ± 0.4 %ID/g
Substance: I: VHPKQHRGGSYKKK(X1) / II: VHPKQHRGGSYK / III: VHPKQHRGGSY / IV: VHPKQHRGGSY (amide I:12-IV:C, I:13-II:C, II:12-III:C) [^18F-4V]
ex vivo %IDGT in murine atheroma ([2]; apoE-/- mice, ex vivo, mean±SEM): 5.9±1.5 %IDGT
uptake in the aortic root, higher in apoE-/- mice compared to wild type ([2]; excised aortas, apoE-/- vs wild-type mice, p < 0.05): 312%
PET signal in murine atheroma (standard uptake value) [3]: 0.31±0.02 SUV
infarct activity to background ratio [4]: 3.1
graft to background ratio after pre-injection of VCAM-1 targeted antibody ([5]; pre-injection with VCAM-1 targeted antibody): 1.4
graft to background ratio ([5]; without antibody blocking): 2.4
